In ChEMBL document CHEMBL1143785, “N/C-4 substituted azetidin-2-ones: synthesis and preliminary evaluation as new class of antimicrobial agents” (2007):
Converted amounts (≈) assume the structure as drawn. The source made the active and inactive calls. No cut-off for these calls is given here.

Key:
Format in all cases: functional
Staphylococcus aureus = assay: Antimicrobial activity against Staphylococcus aureus at 400 ug/ml after 48 hrs by disc-diffusion assay; conditions: for zone of inhibition at 400 µg/mL: read-out: IZ
In short: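 Bacteria were grown 2.5 h in nutrient broth and spread evenly over dried agar plates. Sterile 6 mm paper discs were impregnated with 400 µg/mL compound and placed on the inoculated surface. A DMF solvent-only disc served as negative control and chloramphenicol as reference. Plates were incubated at 37 °C and inhibition zone diameter (mm) was read at 48 h.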

Salmonella typhi = assay: Antimicrobial activity against Salmonella typhi at 400 ug/ml after 48 hrs by disc-diffusion assay; conditions: for inhibition zone (IZ): Salmonella enterica subsp. enterica serovar Typhi; for zone of inhibition at 400 µg/mL: Salmonella enterica, read-out: IZ
In short: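 Disc diffusion. A few colonies were grown in nutrient broth for 2.5 h, then spread evenly on dried agar plates. Sterile 6 mm paper discs impregnated with compound were placed on the surface. Plates were incubated at 37 °C and the inhibition zone diameter in mm was read at 48 h. A DMF-only disc served as the negative control and chloramphenicol as the standard.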

Bacillus anthracis = assay: Antimicrobial activity against Bacillus anthracis at 400 ug/ml after 48 hrs by disc-diffusion assay; conditions: for zone of inhibition at 400 µg/mL: read-out: IZ
Aspergillus fumigatus = assay: Antimicrobial activity against Aspergillus fumigatus after 72 hrs by broth dilution assay
In short: (§1)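 Tube broth dilution in Sabouraud's Dextrose medium. Compound was dissolved in DMF and tested over 15.62 to 8000 µg/mL. Tubes were inoculated with fungal culture suspension and incubated at 25 °C for 72 h alongside a control. MIC was taken as the lowest concentration giving no turbidity.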

Aspergillus niger = assay: Antimicrobial activity against Aspergillus niger after 72 hrs by broth dilution assay; in short: as §1
Candida albicans = assay: Antimicrobial activity against Candida albicans after 72 hrs by broth dilution assay; in short: as §1

Row | SMILES | inhibition zone (IZ) (Staphylococcus aureus) | inhibition zone (IZ) (Salmonella typhi) | zone of inhibition at 400 µg/mL (Bacillus anthracis) [mm] | MIC (Aspergillus fumigatus) | MIC (Aspergillus niger) | MIC (Candida albicans) | zone of inhibition at 400 µg/mL (Staphylococcus aureus) [mm] | inhibition zone (IZ) (Bacillus anthracis) | zone of inhibition at 400 µg/mL (Salmonella typhi) [mm]
1 | O=C1[C@@H](Cl)[C@@H](c2cc(/N=N/c3ccc([N+](=O)[O-])cc3)ccc2O)N1c1ccc(Br)cc1 | inactive | inactive | 8 | inactive | 4000 mg/L (≈ 7.97 mM) | 4000 mg/L (≈ 7.97 mM) | – | – | –
2 | COc1cc([C@@H]2[C@H](Cl)C(=O)N2NC(=O)CC(=O)Nc2ccccc2)ccc1OC(C)=O | – | inactive | – | – | 4000 mg/L (≈ 8.97 mM) | 1000 mg/L (≈ 2.24 mM) | 10 | inactive | –
3 | COc1cc([C@@H]2[C@H](Cl)C(=O)N2NC(=O)CC(=O)Nc2ccc([N+](=O)[O-])cc2)ccc1OC(C)=O | inactive | inactive | 12 | – | 4000 mg/L (≈ 8.15 mM) | 1000 mg/L (≈ 2.04 mM) | – | – | –
4 | O=C1[C@@H](Cl)[C@@H](c2cc(/N=N/c3ccc([N+](=O)[O-])cc3)ccc2O)N1c1ccc(F)cc1 | inactive | inactive | 12 | – | 4000 mg/L (≈ 9.07 mM) | 2000 mg/L (≈ 4.54 mM) | – | – | –
5 | O=C1[C@@H](Cl)[C@@H](c2cc(/N=N/c3ccc([N+](=O)[O-])cc3)ccc2O)N1c1ccc(Cl)cc1 | – | – | 21 | inactive | 2000 mg/L (≈ 4.37 mM) | 250 mg/L (≈ 0.547 mM) | 17 | – | 10
6 | O=C(N[C@H](CO)[C@H](O)c1ccc([N+](=O)[O-])cc1)C(Cl)Cl [CHLORAMPHENICOL] | – | – | 34 | inactive | inactive | inactive | 32 | – | 36
7 | OC(Cn1cncn1)(Cn1cncn1)c1ccc(F)cc1F [FLUCONAZOLE] | inactive | inactive | – | – | 2000 mg/L (≈ 6.53 mM) | 250 mg/L (≈ 0.816 mM) | – | inactive | –
8 | O=C1[C@@H](Cl)[C@@H](c2cc(/N=N/c3cccc([N+](=O)[O-])c3)ccc2O)N1c1ccc(Br)cc1 | – | – | 17 | – | 4000 mg/L (≈ 7.97 mM) | inactive | 11 | – | 8
9 | COc1cc([C@@H]2[C@H](Cl)C(=O)N2NC(=O)CC(=O)Nc2cccc(Cl)c2)ccc1OC(C)=O | – | – | 22 | – | 2000 mg/L (≈ 4.16 mM) | 125 mg/L (≈ 0.26 mM) | 26 | – | 17
10 | COc1cc([C@@H]2[C@H](Cl)C(=O)N2NC(=O)CC(=O)Nc2ccccc2Cl)ccc1OC(C)=O | – | inactive | 21 | – | 1000 mg/L (≈ 2.08 mM) | 500 mg/L (≈ 1.04 mM) | 12 | – | –
11 | O=C1[C@@H](Cl)[C@@H](c2cc(/N=N/c3cccc([N+](=O)[O-])c3)ccc2O)N1c1ccc(F)cc1 | – | – | 28 | – | 500 mg/L (≈ 1.13 mM) | 62.5 mg/L (≈ 0.142 mM) | 29 | – | 21
12 | COc1cc([C@@H]2[C@H](Cl)C(=O)N2NC(=O)CC(=O)Nc2ccc(Cl)cc2)ccc1OC(C)=O | – | – | 34 | – | 1000 mg/L (≈ 2.08 mM) | 31.2 mg/L (≈ 0.0651 mM) | 30 | – | 29
13 | COc1cc([C@@H]2[C@H](Cl)C(=O)N2NC(=O)CC(=O)Nc2cccc([N+](=O)[O-])c2)ccc1OC(C)=O | – | – | 33 | – | 2000 mg/L (≈ 4.07 mM) | 62.5 mg/L (≈ 0.127 mM) | 27 | – | 31
14 | O=C1[C@@H](Cl)[C@@H](c2cc(/N=N/c3ccc([N+](=O)[O-])cc3)ccc2O)N1c1ccccc1 | – | inactive | 10 | inactive | 4000 mg/L (≈ 9.46 mM) | 2000 mg/L (≈ 4.73 mM) | 8 | – | –
15 | COc1cc([C@@H]2[C@H](Cl)C(=O)N2NC(=O)CC(=O)Nc2ccccc2[N+](=O)[O-])ccc1OC(C)=O | – | inactive | 17 | – | 4000 mg/L (≈ 8.15 mM) | 2000 mg/L (≈ 4.07 mM) | 11 | – | –
16 | O=C1[C@@H](Cl)[C@@H](c2cc(/N=N/c3cccc([N+](=O)[O-])c3)ccc2O)N1c1ccccc1 | – | – | 31 | – | 4000 mg/L (≈ 9.46 mM) | 1000 mg/L (≈ 2.37 mM) | 24 | – | 18
17 | O=C1[C@@H](Cl)[C@@H](c2cc(/N=N/c3cccc([N+](=O)[O-])c3)ccc2O)N1c1ccc(Cl)cc1 | – | – | 32 | – | 1000 mg/L (≈ 2.19 mM) | 125 mg/L (≈ 0.273 mM) | 30 | – | 27
